Reference: ChEMBL document CHEMBL3421551, “Puupehenol, a potent antioxidant antimicrobial meroterpenoid from a Hawaiian deep-water Dactylospongia sp. sponge” (J Nat Prod, 2015)
Active and inactive are the calls of the source. The rule behind the calls is not given here.

Key:
[1] = Antioxidant activity assessed as ferric reducing antioxidant power at 0.1 mg/ml by FRAP assay; assay type: physicochemical
Procedure, shortened: (§1)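 Working reagent was 300 mM acetate buffer (pH 3.6), 10 mM TPTZ in 40 mM HCl and 20 mM FeCl3·6H2O mixed 10:1:1 and warmed to 37 °C. A blank read at 595 nm was taken, then sample was added. After 8 min at room temperature, absorbance was read at 595 nm, in triplicate. FRAP values (μM) came from an FeSO4 standard curve (50–1000 μM) run on each plate.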

Bacillus cereus = experiment: Antimicrobial activity against Bacillus cereus at 10 ug/disc by disc diffusion assay; assay type: functional; details: read-out: IZ
Escherichia coli = experiment: Antimicrobial activity against Escherichia coli at 10 ug/disc by disc diffusion assay; assay type: functional; details: for zone of inhibition at 10 µg/disc: read-out: IZ
Procedure, shortened: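 Disc diffusion assay, tested alongside S. aureus, B. cereus and P. aeruginosa. Discs loaded at 10 μg each, with a methanol disc as the negative control.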

[2] = Antioxidant activity assessed as ferric reducing antioxidant power at 1 mg/ml by FRAP assay; assay type: physicochemical; procedure, shortened: as §1
Pseudomonas aeruginosa = experiment: Antimicrobial activity against Pseudomonas aeruginosa at 10 ug/disc by disc diffusion assay; assay type: functional, organism-based
Staphylococcus aureus = experiment: Antimicrobial activity against Staphylococcus aureus at 10 ug/disc by disc diffusion assay; assay type: functional; details: read-out: IZ

Activity [1]	SMILES	zone of inhibition at 10 µg/disc (Bacillus cereus)	inhibition zone (IZ) (Escherichia coli)	Activity [2]	inhibition zone (IZ) (Pseudomonas aeruginosa)	zone of inhibition at 10 µg/disc (Staphylococcus aureus)	zone of inhibition at 10 µg/disc (Escherichia coli)
870 µM	O=C1O[C@H]([C@@H](O)CO)C(O)=C1O [ASCORBIC ACID]						
	CC1(C)CCC[C@]2(C)[C@H]3C=C4C=C(O)C(=O)C=C4O[C@@]3(C)CC[C@@H]12 [PUUPEHENONE]	3 mm	inactive	2600 µM	inactive	4 mm	
	CO [METHYL ALCOHOL]	0 mm		4.7 µM	inactive	0 mm	0 mm
	CC1(C)S[C@@H]2[C@H](NC(=O)[C@H](N)c3ccccc3)C(=O)N2[C@H]1C(=O)O [AMPICILLIN]	9 mm			inactive	31 mm	20 mm
	CC1(C)CCC[C@]2(C)[C@H]3[C@H](O)c4cc(O)c(O)cc4O[C@@]3(C)CC[C@@H]12 (relative stereo)	3 mm	inactive	2500 µM	inactive	4 mm	
